The source made the active and inactive calls. Unless noted, no stated cut-off is given here; in the data, active means inhibition above about 30%; inactive means the rest.
How the values were obtained:
[1] = Her2 expression decrease, cell viability multiplex – SKBR3 breast tumor cells, AlphaScreen, ATP viability, primary screen (AID 461;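 active means Her2 level under about 52% in both replicate screens, with viability over 70% of control, limit read from the data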;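 on Her2 level: lower value means less Her2 protein in the cells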;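 on viability: percent of carrier control wells set as 100% viability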); conditions: SKBR3 Her2 protein level, 18-24 h, measured here: SKBR3 viability, ATP luminescence, at 10 µM
[2] = molecular target: Receptor tyrosine-protein kinase erbB-2 (Homo sapiens) (UniProt P04626); assay: as above; conditions: 18-24 h, at 10 µM, stronger effect = lower value
[3] = reduced viability of SK-BR-3 breast cancer cells – cell-based, 24 h, human, pilot screen (AID 572;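 active means viability at or below 10% of carrier control in both of two separate runs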;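 further: compound exposure lasted between 18 and 24 h rather than exactly 24 h; 100% = carrier-treated control wells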); conditions: SK-BR-3 viability, CellTiter-Glo luminescence, at 10 µM, stronger effect = lower value
[4] = HUVEC growth inhibition – cell-based, human, primary screen (AID 575;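 active means viability at or below 30% in both replicate assays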;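 further: 100% = median of untreated cell wells with 0.1% DMSO on each plate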); conditions: HUVEC proliferation, CellTiter-Glo luminescence, 72 h; at 10 µM; stronger effect = lower value
Outline: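 Assay system: Primary human umbilical vein endothelial cells | Quantity: 1250 cells per well | Medium: Supplemented EBM, 2% fetal bovine serum | Detection: CellTiter-Glo luminescence measuring cellular ATP | Read-out: % viability vs DMSO wells | Plate: Collagen-coated 384-well format | Times: 72 h exposure, 37 °C, 5% CO2, 30 min RT equilibration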

[5] = H69AR cell proliferation blockers – human, duplicate replicates, primary screen (AID 580;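 active means viability at or under a set limit in both replicates, limit being median viability minus 3 SD, cut at about 48% in these data, passing the limit was not always enough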;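 further: 100% = mean luminescence of untreated wells and 0% = no signal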); conditions: H69AR lung tumor cells viability, ATP luminescence, 72 h; at 10 µM; stronger effect = lower value
[6] = MRP1 drug-resistance reversers in H69AR cells – cell-based, doxorubicin co-treatment, pilot screen (AID 601;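 active means viability loss from added drug above about 55%, and viability with drug at most 40%, in both replicates, limit read from the data, passing the limit was not always enough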); conditions: CellTiter-Glo, 72 h, at 10 µM; for differential viability (reversal): stronger effect = higher value
[7] = yeast transport mutant growth inhibition pilot in 384-well plates, post-Golgi transport modulator project (AID 636; in the data active means inhibition above about 31%); conditions: absorbance 615 nm, about 18 h, stronger effect = higher value
[8] = growth suppression of yeast trafficking mutant, preliminary HTS, modulators of trafficking downstream of Golgi apparatus project, 1536-format plate, OD 615 nm (AID 637); conditions: yeast transport mutant growth, absorbance 615 nm, 18 h; stronger effect = higher value
[9] = H69AR cells + 2 uM doxorubicin, measured here: viability with 2 uM doxorubicin, stronger effect = lower value
[10] = H69AR cells, compound alone cytotoxicity

Receptor tyrosine-protein kinase erbB-2 (Homo sapiens), sequence (P04626 whole entry, looked up): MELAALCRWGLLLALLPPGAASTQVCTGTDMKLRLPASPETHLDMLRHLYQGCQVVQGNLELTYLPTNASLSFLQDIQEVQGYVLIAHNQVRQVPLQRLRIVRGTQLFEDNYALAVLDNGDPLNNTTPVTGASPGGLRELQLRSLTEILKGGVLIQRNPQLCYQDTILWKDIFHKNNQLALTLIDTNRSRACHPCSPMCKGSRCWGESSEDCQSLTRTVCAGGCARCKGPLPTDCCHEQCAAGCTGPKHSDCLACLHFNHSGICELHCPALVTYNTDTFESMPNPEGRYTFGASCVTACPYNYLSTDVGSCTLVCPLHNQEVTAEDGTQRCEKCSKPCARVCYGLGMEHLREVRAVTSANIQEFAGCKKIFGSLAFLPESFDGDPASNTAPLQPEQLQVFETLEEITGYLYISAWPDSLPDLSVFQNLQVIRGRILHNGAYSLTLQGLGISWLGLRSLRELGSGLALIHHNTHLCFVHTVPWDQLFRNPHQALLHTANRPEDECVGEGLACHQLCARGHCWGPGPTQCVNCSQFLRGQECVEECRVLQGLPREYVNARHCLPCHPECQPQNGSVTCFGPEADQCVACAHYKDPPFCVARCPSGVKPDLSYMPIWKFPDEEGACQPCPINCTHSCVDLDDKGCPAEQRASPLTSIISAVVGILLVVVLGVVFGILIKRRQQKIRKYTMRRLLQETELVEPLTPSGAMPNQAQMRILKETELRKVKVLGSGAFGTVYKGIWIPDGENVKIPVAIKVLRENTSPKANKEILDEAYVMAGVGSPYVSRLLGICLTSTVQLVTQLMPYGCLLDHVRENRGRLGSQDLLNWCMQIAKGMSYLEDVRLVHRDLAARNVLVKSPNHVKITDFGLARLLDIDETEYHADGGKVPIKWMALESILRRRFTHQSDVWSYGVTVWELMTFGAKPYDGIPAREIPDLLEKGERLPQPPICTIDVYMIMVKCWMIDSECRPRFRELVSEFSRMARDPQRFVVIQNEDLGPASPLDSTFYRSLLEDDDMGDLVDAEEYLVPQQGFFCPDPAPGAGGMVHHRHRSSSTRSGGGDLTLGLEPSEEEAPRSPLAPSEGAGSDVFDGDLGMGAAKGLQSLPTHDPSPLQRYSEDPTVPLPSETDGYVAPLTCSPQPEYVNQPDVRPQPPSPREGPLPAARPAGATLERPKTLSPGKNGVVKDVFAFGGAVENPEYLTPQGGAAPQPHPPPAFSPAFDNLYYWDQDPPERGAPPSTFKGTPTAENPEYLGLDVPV

Row | Structure (SMILES) | viability [1] [%] | Her2 level [2] | viability [3] | viability [4] | viability [5] | differential viability (reversal) ([6]; H69AR cells + 2 uM doxorubicin) | viability [6, 9] [%] | viability [6, 10] [%] | inhibition [7] | inhibition [8]
1 | Cc1cc(N2C(=O)C3C4C=CC(C4)C3C2=O)ccc1Br (stereo not given) | 107 | 99.5% (inactive) | 107% (inactive) | 87.8% (inactive) | 101% (inactive) | 11.6% (inactive) | 89.3 | 101 | -6.58% (inactive) | -5.4% (inactive)
2 | Cc1ccc(-n2c(Cc3cccn3C)nnc2SCC(=O)NCc2ccc3c(c2)OCO3)cc1 | 97.5 | 89% (inactive) | 97.5% (inactive) | 88.2% (inactive) | 85.8% (inactive) | 5.04% (inactive) | 80.7 | 85.8 | -5.07% (inactive) | -4.59% (inactive)
3 | O=C(OCc1ccc2c(c1)OCO2)c1ccc(S(=O)(=O)N2CCCCC2)cc1 | 75.5 | 84% (inactive) | 75.5% (inactive) | 57.9% (inactive) | 81.9% (inactive) | 0.615% (inactive) | 81.3 | 81.9 | -0.77% (inactive) | -2.5% (inactive)
4 | CCOc1cccc(-c2nnc3sc(COc4ccc(OC)cc4)nn23)c1 | 72.5 | 102% (inactive) | 72.5% (inactive) | 68.3% (inactive) | 85.5% (inactive) | -1.33% (inactive) | 86.9 | 85.5 | -1.95% (inactive) | -6.39% (inactive)
5 | c1ccc(-c2nnc(CN3CCC4(CC3)OCCO4)o2)cc1 | 110 | 91.5% (inactive) | 110% (inactive) | 96.9% (inactive) | 98.7% (inactive) | 8.52% (inactive) | 90.2 | 98.7 | -0.79% (inactive) | 14.5% (inactive)
6 | COC(=O)CCC(=O)Nc1cccc(Br)c1 | 128 | 85% (inactive) | 128% (inactive) | 110% (inactive) | 101% (inactive) | 0.985% (inactive) | 100 | 101 | -9.32% (inactive) | -3.65% (inactive)
7 | CCOC(=O)CNC(=O)Nc1nnc(-c2ccc(OCC)cc2)o1 | 99 | 92% (inactive) | 99% (inactive) | 105% (inactive) | 98.3% (inactive) | 8% (inactive) | 90.3 | 98.3 | -1.08% (inactive) | -3.02% (inactive)
8 | O=C(NCc1ccco1)C1CCN(S(=O)(=O)N2CCC3(CC2)OCCO3)CC1 | 99.5 | 92% (inactive) | 99.5% (inactive) | 118% (inactive) | 100% (inactive) | 14.2% (inactive) | 85.8 | 100 | -6.89% (inactive) | -7.17% (inactive)
9 | O=C(CCC(=O)OCCCC(F)(F)C(F)(F)F)NC1CCCCC1 | 123 | 112% (inactive) | 123% (inactive) | 112% (inactive) | 95.3% (inactive) | 3.4% (inactive) | 91.9 | 95.3 | -5.47% (inactive) | -3.23% (inactive)
10 | O=C(NC(C(=O)c1ccccc1)n1ccc(=O)[nH]c1=O)c1ccccc1 (stereo not given) | 98.5 | 99% (inactive) | 98.5% (inactive) | 98.8% (inactive) | 91.2% (inactive) | 6.79% (inactive) | 84.4 | 91.2 | -0.93% (inactive) | 23.1% (inactive)
11 | O=C(NCC(c1cccnc1)N1CCN(c2ccccc2)CC1)c1ccc2c(c1)OCO2 (stereo not given) | 92 | 94% (inactive) | 92% (inactive) | 105% (inactive) | 90.8% (inactive) | -7.41% (inactive) | 98.2 | 90.8 | -4.46% (inactive) | 12.9% (inactive)
12 | O=C1CCC(=O)N1OCCCOc1ccc(Br)cc1Cl | 106 | 98.5% (inactive) | 106% (inactive) | 90% (inactive) | 93.5% (inactive) | -2.35% (inactive) | 95.9 | 93.5 | 0.13% (inactive) | 2.22% (inactive)
13 | O=C(Nc1ccc2nc(-c3cccs3)[nH]c2c1)c1ccco1 | 108 | 98.5% (inactive) | 108% (inactive) | 94.2% (inactive) | 75.2% (inactive) | 1.25% (inactive) | 74 | 75.2 | 0.13% (inactive) | 2.95% (inactive)
14 | Cc1ccc(N2CC(C(=O)Nc3nnc(C)s3)CC2=O)cc1 (stereo not given) | 110 | 90% (inactive) | 110% (inactive) | 86.2% (inactive) | 106% (inactive) | 16.4% (inactive) | 89.9 | 106 | -4.67% (inactive) | 0.65% (inactive)
